# From PubChem BioAssay
# Active and inactive are the calls of the source.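 How the source made its calls, unless noted: active means duplicate-averaged activation above buffer control mean plus 5 SD of those controls; inactive means the rest.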
# Experiments:
# [1] = nonspecific flux increase, KCNQ1-free cells – parental CHO cells, counter-screen for KCNQ1 potentiator project (AID 493006); details: parental CHO-K1 cells, FluxOR thallium flux, at 10 µM; active compounds read high;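 on activation: fluorescence ratio of max minus min over baseline after K+ and Tl+ depolarization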
# Procedure, shortened: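 Material: untransfected host CHO-K1 cells with FluxOR thallium dye. Timing: overnight 37 °C plating, 90 min RT dye, 20 min compound. Detection: kinetic FluxOR fluorescence, 10 s baseline, 110 s after stimulus. Read-out basis: max-minus-min fluorescence over baseline, percent of buffer-to-R-L3 span. Replicates: duplicate wells per compound, percent values averaged.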
# [2] = molecular target: Potassium voltage-gated channel subfamily KQT member 1 (Homo sapiens) (UniProt P51787); experiment: enhancement of KCNQ1 channel thallium flux – FluxOR thallium flux, CHO cells, duplicates, confirmation (AID 493007;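 active means potentiation averaged over duplicate wells exceeding buffer-only control mean by more than 3 SD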;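 on outcome: cells depolarized by a potassium plus thallium sulfate stimulus after compound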); details: KCNQ1 cell line, FluxOR thallium flux fluorescence, at 10 µM; active compounds read high, % of reference activator effect, buffer zero
# Procedure, shortened: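 Test system – KCNQ1-expressing CHO cell line · Incubation – FluxOR dye loading 90 min, compound exposure 20 min, room temperature · Detection – FluxOR Tl+ flux fluorescence, 10 s baseline plus 110 s recording · Controls – buffer-only wells as 0% and R-L3 activator as 100%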
# [3] = molecular target: Potassium voltage-gated channel subfamily KQT member 2 (Rattus norvegicus) (UniProt O88943); experiment: KCNQ2 thallium flux enhancement – KCNQ2-CHO-K1 cells, selectivity assay for KCNQ1 potentiator project (AID 493009;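 active means mean duplicate potentiation above the buffer control mean plus 5 SD of buffer wells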;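 further: assay conditions were tuned for KCNQ1 rather than KCNQ2 modulators; signal is max minus min fluorescence divided by baseline after thallium stimulus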); details: FluxOR thallium flux fluorescence, at 10 µM; active compounds read high, scaled: buffer 0, activator control 100
# [4] = molecular target: Potassium voltage-gated channel subfamily KQT member 1 (Homo sapiens) (UniProt P51787); experiment: KCNQ1 activators by electrophysiology – IonWorks patch clamp, KCNQ1-CHO cells, orthogonal assay for KCNQ1 potentiator project, confirmation (AID 493184;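 active means current rise at least 3 SD above the untreated control mean in each of two repeat wells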); details: automated patch clamp current, at 10 µM; active compounds read high
# Procedure, shortened: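 Read-out: Percent current increase versus pre-compound level | Assay system: CHO cells carrying KCNQ1 | Measured by: Automated perforated-patch electrophysiology | Medium: External bath solution at pH 7.4 | Dosing: One dose, 10 µM final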
# Potassium voltage-gated channel subfamily KQT member 1 (Homo sapiens), sequence (P51787 whole entry, looked up): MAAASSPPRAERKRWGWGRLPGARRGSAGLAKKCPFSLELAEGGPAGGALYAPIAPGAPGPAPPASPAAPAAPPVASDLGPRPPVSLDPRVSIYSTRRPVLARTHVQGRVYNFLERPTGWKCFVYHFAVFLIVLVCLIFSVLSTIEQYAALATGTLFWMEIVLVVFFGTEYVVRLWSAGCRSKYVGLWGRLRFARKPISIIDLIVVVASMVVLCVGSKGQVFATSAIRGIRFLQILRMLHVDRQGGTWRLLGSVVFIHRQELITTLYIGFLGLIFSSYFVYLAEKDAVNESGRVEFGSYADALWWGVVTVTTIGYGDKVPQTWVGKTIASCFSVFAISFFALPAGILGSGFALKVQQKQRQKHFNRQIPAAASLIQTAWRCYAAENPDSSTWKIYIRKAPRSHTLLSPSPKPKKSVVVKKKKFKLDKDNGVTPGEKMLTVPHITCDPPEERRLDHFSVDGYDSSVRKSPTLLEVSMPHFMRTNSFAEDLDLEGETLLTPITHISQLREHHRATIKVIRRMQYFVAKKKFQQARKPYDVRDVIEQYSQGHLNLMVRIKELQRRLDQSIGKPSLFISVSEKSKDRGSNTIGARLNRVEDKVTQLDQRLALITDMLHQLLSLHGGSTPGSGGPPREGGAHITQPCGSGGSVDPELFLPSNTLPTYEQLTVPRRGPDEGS
# Potassium voltage-gated channel subfamily KQT member 2 (Rattus norvegicus), sequence (O88943 whole entry, looked up): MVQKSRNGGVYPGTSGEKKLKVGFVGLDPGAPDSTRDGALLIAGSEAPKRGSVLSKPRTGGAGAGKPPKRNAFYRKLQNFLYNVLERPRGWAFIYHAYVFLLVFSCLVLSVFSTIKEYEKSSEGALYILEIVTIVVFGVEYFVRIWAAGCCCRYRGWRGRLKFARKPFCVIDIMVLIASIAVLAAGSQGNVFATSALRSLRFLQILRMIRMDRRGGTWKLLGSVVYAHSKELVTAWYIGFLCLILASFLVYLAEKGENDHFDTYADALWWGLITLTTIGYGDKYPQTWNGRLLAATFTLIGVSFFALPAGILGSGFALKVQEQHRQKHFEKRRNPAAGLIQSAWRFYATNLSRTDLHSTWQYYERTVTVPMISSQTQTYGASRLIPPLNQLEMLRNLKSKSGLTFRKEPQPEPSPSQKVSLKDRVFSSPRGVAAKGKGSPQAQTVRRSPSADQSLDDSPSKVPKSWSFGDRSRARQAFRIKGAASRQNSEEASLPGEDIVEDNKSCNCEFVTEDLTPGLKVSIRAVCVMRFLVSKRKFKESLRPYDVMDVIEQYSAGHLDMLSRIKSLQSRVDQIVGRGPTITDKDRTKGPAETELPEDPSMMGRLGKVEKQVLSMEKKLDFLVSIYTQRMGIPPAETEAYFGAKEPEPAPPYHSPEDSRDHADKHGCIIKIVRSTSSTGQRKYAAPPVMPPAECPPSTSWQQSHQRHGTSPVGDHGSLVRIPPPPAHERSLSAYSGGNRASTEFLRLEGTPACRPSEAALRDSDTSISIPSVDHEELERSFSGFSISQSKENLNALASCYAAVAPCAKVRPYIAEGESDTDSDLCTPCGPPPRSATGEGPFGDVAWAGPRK
Structure (SMILES),activation [1],potentiation [2],potentiation [3],outcome [4],outcome [1],outcome [2],outcome [3]
COc1cccc(-c2nnc(Nc3nc4c(F)cccc4s3)o2)c1,278% (active),91.5% (active),280% (active),inactive,–,–,–
C=CCOc1ccc(/C=C2\SC(=S)N(NS(=O)(=O)c3ccc(C)cc3)C2=O)cc1,447% (active),444% (active),852% (active),inactive,–,–,–
CCC1(c2ccc(Cl)cc2)NC(=S)N(c2ccc(C)c(C)c2)N1 (centres undefined),706% (active),188% (active),550% (active),inactive,–,–,–
O=C(O)c1ccccc1C(=O)NNc1ccc(Cl)cc1,–,–,–,inactive,inactive,inactive,inactive
CCN(CC)CCn1c(=S)[nH]c2cc(C(=O)NCc3ccc(C)cc3)ccc2c1=O,–,–,–,inactive,inactive,inactive,inactive
CC(=O)c1c(C)[nH]c(C(=O)Nc2cccc(C(F)(F)F)c2)c1C,–,–,–,inactive,inactive,inactive,inactive
Nc1c(Cl)cc(C2=NCCn3nc4cc(C(F)(F)F)ccc4c32)cc1Cl,–,–,–,inactive,inactive,inactive,inactive
COc1cccc2sc(Nc3nnc(-c4ccc(F)cc4)o3)nc12,394% (active),202% (active),521% (active),inactive,–,–,–
OC(CON=C1c2ccccc2-c2ccccc21)CN1CCNCC1 (centres undefined),–,–,–,inactive,inactive,inactive,inactive
c1ccc2c(c1)CSc1sccc1C2=C1CCNCC1,–,–,–,inactive,inactive,inactive,inactive
COc1cccc(N=Nc2ccc3cccnc3c2O)c1,154% (active),29% (active),162% (active),inactive,–,–,–
COc1cccc(/C=N/NC(=O)C(C)n2nc(C)c([N+](=O)[O-])c2C)c1O (centres undefined),–,–,–,inactive,inactive,inactive,inactive
COc1cc(CNCc2ccccn2)ccc1OCc1c(Cl)cccc1Cl,–,–,–,inactive,inactive,inactive,inactive
CCNc1nc(NCC)n2c(SCC(=O)Nc3ccc(F)cc3)nnc2n1,–,–,–,inactive,inactive,inactive,inactive
O=C(NC(=S)N1CCc2ccccc21)c1ccccc1,308% (active),162% (active),366% (active),inactive,–,–,–
CCOCCc1c(O)nc(SC)[nH]c1=O,–,–,–,inactive,inactive,inactive,inactive
N=c1ccn(CC(=O)c2ccc(-c3ccccc3)cc2)cc1,–,–,–,inactive,inactive,inactive,inactive
Cc1cc(C(c2cc(C)c(N)c(C)c2)c2ccco2)cc(C)c1N,189% (active),138% (active),224% (active),inactive,–,–,–
ON/C=N/C(=S)Nc1ncc(C(F)(F)F)cc1Cl,264% (active),69% (active),218% (active),inactive,–,–,–

Structure (SMILES),activation [1],potentiation [2],potentiation [3],outcome [4],outcome [1],outcome [2],outcome [3]
N=c1ncn(Cc2ccccc2)c2nc(SCCOc3ccccc3)[nH]c12,–,–,–,inactive,inactive,inactive,inactive
CC(=O)Nc1cc(NC(C)=O)cc(C(=O)OC(C)C(=O)Nc2ccc(S(=O)(=O)N3CCCC3)cc2)c1 (centres undefined),224% (active),54% (active),216% (active),inactive,–,–,–
COc1cc(C(=O)NC(=S)N(CCc2ccccc2)CCc2ccccc2)cc(OC)c1OC,198% (active),104% (active),256% (active),inactive,–,–,–
CCCSc1nnc(-c2cnn(-c3ccccc3)c2-n2cccc2)n1C,–,–,–,inactive,inactive,inactive,inactive
C=CCn1c(O)c(N=NC(=S)Nc2ccccc2F)c2ccccc21,352% (active),212% (active),416% (active),inactive,–,–,–
C/C(=N\NC(=O)C(=O)Nc1cccc(C(F)(F)F)c1)c1ccc(Cl)s1,–,–,–,inactive,inactive,inactive,inactive
O=c1cc(-c2ccccc2)nc2c(-c3ccccc3)c(C(F)(F)F)[nH]n12,626% (active),282% (active),591% (active),inactive,–,–,–
O=C(NC(=S)N1CCc2ccccc21)c1ccco1,198% (active),49.5% (active),226% (active),inactive,–,–,–
COc1ccc(S(=O)(=O)Nc2cccc3ccc(O)cc23)cc1,–,–,–,inactive,inactive,inactive,inactive
CC(=O)Oc1c(-c2ccc(Br)o2)oc2ccccc2c1=O,480% (active),109% (active),482% (active),inactive,–,–,–
O=c1c2ccc(Cl)cc2[nH]c(=S)n1CCC1=CCCCC1,156% (active),48.5% (active),166% (active),inactive,–,–,–
Cn1c(=O)c2c(SC3CCCC3)nc(C3CC3)nc2n(C)c1=O,–,–,–,inactive,inactive,inactive,inactive
C=CCNc1nnc(SCC(=O)N2CCC(C(N)=O)CC2)s1,–,–,–,inactive,inactive,inactive,inactive
CCC1CCC2(CC1)NNC(=S)NN2,–,–,–,inactive,inactive,inactive,inactive
Nc1nc(COc2ccccc2C=O)nc(Nc2ccccc2)n1,–,–,–,inactive,inactive,inactive,inactive
Cc1ccnc(NC(=O)CNC(=O)c2ccc3c(c2)OCO3)c1,–,–,–,inactive,inactive,inactive,inactive
O=C(Nc1ccccc1F)C1C2C=CC3(O2)C1C(=O)N(c1cccnc1)C3C(=O)NC1CCCCC1 (centres undefined),–,–,–,inactive,inactive,inactive,inactive
C#CCOCCOCCOCCNc1nc(N2CCN(C(=O)C([C@@H](C)CC)n3cc(C(N)Cc4ccc(O)cc4)nn3)CC2)nc(N2CCN(C(=O)[C@H](CCC(=O)O)n3cc(C(N)CC(C)C)nn3)CC2)n1 (some centres undefined),–,–,–,inactive,inactive,inactive,inactive
Cc1sc(NC(=O)CS(=O)(=O)c2ccccc2)c(C#N)c1C,–,–,–,inactive,inactive,inactive,inactive

Structure (SMILES),activation [1],potentiation [2],potentiation [3],outcome [4],outcome [1],outcome [2],outcome [3]
Cc1sc2nc[nH]c(=S)c2c1-c1ccccc1,289% (active),93.5% (active),304% (active),inactive,–,–,–
CNC(=S)N/N=C/c1cc(Br)cc(Br)c1O,168% (active),–,–,inactive,–,inactive,inactive
O=C(NCc1cccc(Cl)c1)c1cccc(OC2CCN(C(=O)C3CC3)CC2)c1,–,–,–,inactive,inactive,inactive,inactive
Cc1cccc(NC(=O)c2cccnc2)c1,–,–,–,inactive,inactive,inactive,inactive
CCc1nnc(NC(=O)CN2C(=O)c3ccccc3C2=O)s1,–,–,–,inactive,inactive,inactive,inactive
COc1ccc(OC)c(S(=O)(=O)Nc2ccc3c(c2)N(C(C)=O)CCC3)c1,–,–,–,inactive,inactive,inactive,inactive
Cc1ccc(-c2n[nH]c(=S)nc2-c2ccc(C)cc2)cc1,160% (active),32% (active),159% (active),inactive,–,–,–
Cc1ccc(-c2csc3nc[nH]c(=S)c23)cc1C,223% (active),56.5% (active),222% (active),inactive,–,–,–
CCOC(=O)c1c(NC(=S)NC(=O)c2ccco2)sc2c1CCCC2,–,–,–,inactive,inactive,inactive,inactive
Oc1c(Br)cc(Br)cc1C=Nc1ccc2c(c1)OCCO2,159% (active),–,–,inactive,–,inactive,inactive
O=C(COC(=O)c1cc(NS(=O)(=O)c2cccs2)ccc1O)Nc1cc(Cl)ccc1Cl,–,–,–,inactive,inactive,inactive,inactive
Cc1cc(C)n(CCNS(=O)(=O)c2ccccc2)n1,–,–,–,inactive,inactive,inactive,inactive
O=C(COc1ccccc1F)Nc1ccc(S(=O)(=O)NCc2ccco2)cc1,–,–,–,inactive,inactive,inactive,inactive
COc1ccc(C(=O)N2CCC(n3nccc3NC(=O)C3CCOC3)CC2)cc1 (centres undefined),–,–,–,inactive,inactive,inactive,inactive
O=C(NC(=S)Nc1ccccc1N1CCOCC1)c1cccc([N+](=O)[O-])c1,–,–,–,inactive,inactive,inactive,inactive
CCOC(=O)c1c(NC(=S)NCC2CCCO2)sc(C)c1C (centres undefined),–,–,–,inactive,inactive,inactive,inactive
Cc1cc(-c2csc3nc[nH]c(=S)c23)cc(C)c1C,286% (active),255% (active),408% (active),inactive,–,–,–
O=C(NC(=S)NC1CCCCC1)c1ccc(F)cc1,–,–,–,inactive,inactive,inactive,inactive
